# Assay results taken from ChEMBL document CHEMBL4699442, “Discovery of Soft-Drug Topical Tool Modulators of Sphingosine-1-phosphate Receptor 1 (S1PR1)” (ACS Med Chem Lett, 2019).
# Key:
# [1] = Metabolic stability in human skin S9 cells assessed as half life at 0.5 uM incubated for 180 mins by UPLC-MS/MS analysis; assay type: ADME, subcellular, Zone of skin; conditions: s9, 3 h
# How it was run: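 Skin S9 fraction was incubated with compound in the presence of enzymatic cofactors. Stability was followed over 180 min, n = 1.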
# [2] = Lipophilicity, logD of compound at pH 7.4 by RP-HPLC analysis; assay type: physicochemical; conditions: buffer
# [3] = Dissociation constant, pKa of compound by potentiometric fast UV-metric titration method; assay type: physicochemical
# [4] = Metabolic stability in human Hepatocyte assessed as intrinsic clearance at 1 uM incubated for 90 mins by UPLC-MS/MS analysis; assay type: ADME, tissue-based; conditions: hepatocytes
# How it was run: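 Human hepatocytes were incubated with compound to capture phase 2 and other metabolism.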
# [5] = Stability of compound in DMSO assessed as decrease in purity incubated for 24 hrs; assay type: physicochemical
# How it was run: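 Compound was held in DMSO solution and its stability judged after 24 h. Single determination, n = 1.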
structure (smiles),measurement,setting,value
CCC/N=C1\S/C(=C\c2ccc(OC(C)=O)c(Br)c2)C(=O)N1c1ccccc1C,t1/2,[1],8.8 min
CCC/N=C1\S/C(=C\c2ccc(O)c(Cl)c2)C(=O)N1c1ccccc1OC,logD,[2],3.3
CCC/N=C1\S/C(=C\c2ccc(O)cn2)C(=O)N1c1ccccc1C,pKa,[3],7.1
same,CLH,[4],7.9 mL/min/g
same,logD,[2],3
CCC/N=C1\S/C(=C\c2ccc(OC(=O)CN(C)C)c(C)c2)C(=O)N1c1ccccc1C,Stabilty,[5],Unstable
COCC/N=C1\S/C(=C\c2ccc(O)c(Cl)c2)C(=O)N1c1ccccc1C,logD,[2],2.9
CCC/N=C1\S/C(=C\c2ccc(OC(C)=O)c(C(F)(F)F)c2)C(=O)N1c1ccccc1C,t1/2,[1],8.3 min
CCC/N=C1\S/C(=C\c2ccc(OC(C)=O)c(C)c2)C(=O)N1c1ccccc1C,t1/2,[1],7.3 min
CCC/N=C1\S/C(=C\c2ccc(OC(=O)COC)c(C)c2)C(=O)N1c1ccccc1C,Stabilty,[5],Unstable
CCC/N=C1\S/C(=C\c2ccc(O)c(Cl)c2)C(=O)N1C(C)C,logD,[2],> 4.3
Cc1ccccc1N1C(=O)/C(=C/c2ccc(O)c(Cl)c2)S/C1=N\C1COC1,logD,[2],2.6
CCC/N=C1\S/C(=C\c2ccc(OC(=O)C(C)C)c(C)c2)C(=O)N1c1ccccc1C,t1/2,[1],21 min
Cc1ccccc1N1C(=O)/C(=C/c2ccc(O)c(Cl)c2)S/C1=N\CCO,logD,[2],1.9
Cc1ccccc1N1C(=O)/C(=C/c2ccc(O)c(Cl)c2)S/C1=N\CCCF,logD,[2],3.4
CCC/N=C1\S/C(=C\c2ccc(O)c(Cl)c2)C(=O)N1c1ccccc1O,logD,[2],2.7
CCC/N=C1\S/C(=C\c2ccc(O)c(Cl)c2)C(=O)N1c1ccccc1C,pKa,[3],6.8
same,CLH,[4],8.4 mL/min/g
same,logD,[2],3.8
CCC/N=C1\S/C(=C\c2ccc(O)c(Br)c2)C(=O)N1c1ccccc1C,pKa,[3],6.4
same,CLH,[4],6 mL/min/g
same,logD,[2],3.9
CCC/N=C1\S/C(=C\c2ccc(OC(=O)CCO)c(C)c2)C(=O)N1c1ccccc1C,t1/2,[1],8.2 min
CCC/N=C1\S/C(=C\c2ccc(OC(=O)CCOC)c(C)c2)C(=O)N1c1ccccc1C,t1/2,[1],4.8 min
CCC/N=C1\S/C(=C\c2ccc(OC[C@H](O)CO)c(Cl)c2)C(=O)N1c1ccccc1C [PONESIMOD],t1/2,[1],> 180 min
CCC/N=C1\S/C(=C\c2ccc(O)c(C(C)C)c2)C(=O)N1c1ccccc1C,pKa,[3],8.6
same,CLH,[4],12 mL/min/g
same,logD,[2],4.3
CCC/N=C1\S/C(=C\c2ccc(O)c(Cl)c2)C(=O)N1C1CCS(=O)(=O)CC1,logD,[2],2.6
CCC/N=C1\S/C(=C\c2ccc(OC(=O)C(C)(C)C)c(C)c2)C(=O)N1c1ccccc1C,t1/2,[1],> 180 min
CCC/N=C1\S/C(=C\c2ccc(O)c(Cl)c2)C(=O)N1C1CCOCC1,logD,[2],3.7
CCC/N=C1\S/C(=C\c2ccc(O)c(C(F)(F)F)c2)C(=O)N1c1ccccc1C,pKa,[3],6.6
same,CLH,[4],4.2 mL/min/g
same,logD,[2],3.8
CCC/N=C1\S/C(=C\c2ccc(O)c(C)c2)C(=O)N1c1ccccc1C,pKa,[3],8.5
same,CLH,[4],31 mL/min/g
same,logD,[2],3.8
CCC/N=C1\S/C(=C\c2ccc(O)cc2)C(=O)N1c1ccccc1C,pKa,[3],8.3
same,CLH,[4],1.7 mL/min/g
same,logD,[2],3.5
CCC/N=C1\S/C(=C\c2ccc(O)c(Cl)c2)C(=O)N1C1CC1,logD,[2],3.4
CCC/N=C1\S/C(=C\c2ccc(O)c(Cl)c2)C(=O)N1C1CCN(C)C(=O)C1 (racemic),logD,[2],0.6
